The source of these data is ChEMBL document CHEMBL3576820, “Discovery of benzimidazole oxazolidinediones as novel and selective nonsteroidal mineralocorticoid receptor antagonists” (ACS Med Chem Lett, 2015).

One data set addresses T1, Estrogen receptor (Homo sapiens, UniProt P03372).
T1 sequence (P03372 whole entry): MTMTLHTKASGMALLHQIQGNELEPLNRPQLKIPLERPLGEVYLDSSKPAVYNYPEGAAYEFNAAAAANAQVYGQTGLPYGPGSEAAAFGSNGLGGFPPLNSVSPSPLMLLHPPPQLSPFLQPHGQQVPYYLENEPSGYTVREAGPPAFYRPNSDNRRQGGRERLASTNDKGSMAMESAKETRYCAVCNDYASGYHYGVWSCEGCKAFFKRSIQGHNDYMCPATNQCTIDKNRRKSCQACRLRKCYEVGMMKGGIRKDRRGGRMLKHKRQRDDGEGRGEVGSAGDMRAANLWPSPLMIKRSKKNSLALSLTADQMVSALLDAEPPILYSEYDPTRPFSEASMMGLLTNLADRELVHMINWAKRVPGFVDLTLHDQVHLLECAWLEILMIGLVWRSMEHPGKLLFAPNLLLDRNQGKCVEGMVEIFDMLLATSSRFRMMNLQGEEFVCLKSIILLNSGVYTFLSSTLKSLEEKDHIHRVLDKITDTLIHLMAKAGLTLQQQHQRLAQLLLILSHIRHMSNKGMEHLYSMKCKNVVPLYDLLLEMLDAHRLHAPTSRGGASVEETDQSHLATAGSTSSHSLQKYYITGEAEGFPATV
Nature of the data set: Antagonist activity at human estrogen receptor alpha expressed in CHOK1 cells assessed as inhibition of beta-estradiol-induced protein interaction with steroid receptor co-activator peptide after overnight incubation by beta-galactosidase reporter gene assay. The data set is classed as cell-based, CHO-K1.
Conditions: not given
(In general: In a reporter assay the amount or activity of a reporter protein is the signal.)
A word on the IC50: it is the concentration that gives 50% inhibition. On to `C[C@H](c1ccc(F)cc1)N1C(=O)O[C@](Cc2ccccc2)(c2nc3cc(C(F)(F)F)ccc3[nH]2)C1=O`, for which the half-inhibitory concentration (IC50) is 3 µM.

For `C[C@H](c1ccc(F)cc1)N1C(=O)O[C@](Cc2ccccc2)(c2nc3cc(-c4cc[nH]n4)ccc3[nH]2)C1=O`, the IC50 stood at 6.3 µM.

In the case of `C[C@H](c1ccc(F)cc1)N1C(=O)O[C@](Cc2ccccc2)(c2nc3cc(N4CCOCC4)ccc3[nH]2)C1=O`, the half-maximal inhibitory concentration (IC50) came out at 6.1 µM.

Regarding `C[C@H](c1ccc(F)cc1)N1C(=O)O[C@](Cc2ccccc2)(c2nc3cc(-c4cccnc4)ccc3[nH]2)C1=O`, the IC50 was 7.9 µM.

Tested on in the next data set: not listed separately
Nature of the data set: Metabolic stability in rat liver microsomes assessed as compound remaining at 1 uM after 0.5 hrs. The format is ADME. Conditions: read-out: Stability.
For the compound `C[C@H](c1ccc(F)cc1)N1C(=O)O[C@](Cc2ccccc2)(c2nc3cc(C(F)(F)F)ccc3[nH]2)C1=O`, the remaining at 0.5 h, 1 µM stood at 41%.

Consider `C[C@H](c1ccc(F)cc1)N1C(=O)O[C@](Cc2ccccc2)(c2nc3cc(-c4cc[nH]n4)ccc3[nH]2)C1=O`, for which the remaining at 0.5 h, 1 µM came to 62%.

On to `C[C@H](c1ccc(F)cc1)N1C(=O)O[C@](Cc2ccccc2)(c2nc3cc(N4CCOCC4)ccc3[nH]2)C1=O`, for which the remaining at 0.5 h, 1 µM amounted to 92%.

In the case of `C[C@H](c1ccc(F)cc1)N1C(=O)O[C@](Cc2ccccc2)(c2nc3cc(-c4cccnc4)ccc3[nH]2)C1=O`, the remaining at 0.5 h, 1 µM was determined as 45%.

For another data set, the target named is T2, Mineralocorticoid receptor (Homo sapiens, UniProt P08235).
T2 sequence (P08235 whole entry): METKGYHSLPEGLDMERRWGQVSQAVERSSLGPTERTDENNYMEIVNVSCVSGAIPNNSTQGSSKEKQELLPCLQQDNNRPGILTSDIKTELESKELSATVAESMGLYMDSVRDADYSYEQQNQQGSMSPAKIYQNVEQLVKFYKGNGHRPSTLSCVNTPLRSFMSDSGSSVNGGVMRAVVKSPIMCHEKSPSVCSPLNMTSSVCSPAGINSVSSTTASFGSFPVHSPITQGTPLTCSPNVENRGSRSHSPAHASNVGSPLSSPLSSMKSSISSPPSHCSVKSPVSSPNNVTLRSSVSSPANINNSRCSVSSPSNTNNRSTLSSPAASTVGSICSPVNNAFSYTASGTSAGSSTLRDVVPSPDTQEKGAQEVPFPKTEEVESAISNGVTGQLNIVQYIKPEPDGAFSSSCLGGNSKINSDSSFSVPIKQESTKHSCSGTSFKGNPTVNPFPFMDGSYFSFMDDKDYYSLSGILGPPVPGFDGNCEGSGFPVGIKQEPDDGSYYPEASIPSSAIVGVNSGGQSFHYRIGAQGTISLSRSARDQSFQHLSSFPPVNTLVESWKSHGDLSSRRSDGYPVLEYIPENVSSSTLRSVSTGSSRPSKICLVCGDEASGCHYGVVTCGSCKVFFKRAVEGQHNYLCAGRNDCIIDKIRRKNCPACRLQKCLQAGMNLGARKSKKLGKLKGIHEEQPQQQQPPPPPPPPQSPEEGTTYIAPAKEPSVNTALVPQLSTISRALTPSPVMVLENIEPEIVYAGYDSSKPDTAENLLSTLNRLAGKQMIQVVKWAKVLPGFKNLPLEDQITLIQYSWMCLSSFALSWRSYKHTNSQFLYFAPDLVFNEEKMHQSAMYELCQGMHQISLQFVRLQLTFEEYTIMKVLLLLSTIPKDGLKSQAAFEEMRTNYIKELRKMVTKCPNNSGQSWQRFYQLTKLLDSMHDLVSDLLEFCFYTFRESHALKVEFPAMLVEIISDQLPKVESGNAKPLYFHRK
Put plainly: Antagonist activity at human mineralocorticoid receptor overexpressed in CHOK1 cells assessed as inhibition of aldosterone-induced protein interaction with coactivator peptide after 6 hrs by luminescence assay. The format is cell-based, CHO-K1.
Conditions: not given
Turning to `C[C@H](c1ccc(F)cc1)N1C(=O)O[C@](Cc2ccccc2)(c2nc3cc(C(F)(F)F)ccc3[nH]2)C1=O`, the IC50 worked out at 0.12 µM.

Turning to `C[C@H](c1ccc(F)cc1)N1C(=O)O[C@](Cc2ccccc2)(c2nc3cc(-c4cc[nH]n4)ccc3[nH]2)C1=O`, the half-inhibitory concentration (IC50) turned out to be 0.12 µM.

For the compound `C[C@H](c1ccc(F)cc1)N1C(=O)O[C@](Cc2ccccc2)(c2nc3cc(N4CCOCC4)ccc3[nH]2)C1=O`, the half-maximal inhibitory concentration (IC50) worked out at 0.04 µM.

For the compound `C[C@H](c1ccc(F)cc1)N1C(=O)O[C@](Cc2ccccc2)(c2nc3cc(-c4cccnc4)ccc3[nH]2)C1=O`, the IC50 stood at 0.034 µM.

Tested on in another data set: not listed separately
Nature of the data set: Fraction unbound in 10% rat plasma. The format is ADME, cell-free. Particulars: 10% plasma. The procedure, abridged: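 Free fraction measured in the presence of 10% plasma (human or rat), taken as correlating with the free fraction in whole plasma.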
As usually defined, the fraction unbound is free concentration divided by total concentration. A low value points to extensive binding. `C[C@H](c1ccc(F)cc1)N1C(=O)O[C@](Cc2ccccc2)(c2nc3cc(C(F)(F)F)ccc3[nH]2)C1=O` came in with a fraction unbound of 0.007.

In turn, `C[C@H](c1ccc(F)cc1)N1C(=O)O[C@](Cc2ccccc2)(c2nc3cc(-c4cc[nH]n4)ccc3[nH]2)C1=O` yielded an unbound share (fraction unbound) of 0.017.

As to `C[C@H](c1ccc(F)cc1)N1C(=O)O[C@](Cc2ccccc2)(c2nc3cc(N4CCOCC4)ccc3[nH]2)C1=O`, the unbound share (fraction unbound) was 0.065.

Compound `C[C@H](c1ccc(F)cc1)N1C(=O)O[C@](Cc2ccccc2)(c2nc3cc(-c4cccnc4)ccc3[nH]2)C1=O` had an unbound share (fraction unbound) of 0.008.

The target of a further data set is T3, Androgen receptor (Homo sapiens, UniProt P10275).
T3 sequence (P10275 whole entry): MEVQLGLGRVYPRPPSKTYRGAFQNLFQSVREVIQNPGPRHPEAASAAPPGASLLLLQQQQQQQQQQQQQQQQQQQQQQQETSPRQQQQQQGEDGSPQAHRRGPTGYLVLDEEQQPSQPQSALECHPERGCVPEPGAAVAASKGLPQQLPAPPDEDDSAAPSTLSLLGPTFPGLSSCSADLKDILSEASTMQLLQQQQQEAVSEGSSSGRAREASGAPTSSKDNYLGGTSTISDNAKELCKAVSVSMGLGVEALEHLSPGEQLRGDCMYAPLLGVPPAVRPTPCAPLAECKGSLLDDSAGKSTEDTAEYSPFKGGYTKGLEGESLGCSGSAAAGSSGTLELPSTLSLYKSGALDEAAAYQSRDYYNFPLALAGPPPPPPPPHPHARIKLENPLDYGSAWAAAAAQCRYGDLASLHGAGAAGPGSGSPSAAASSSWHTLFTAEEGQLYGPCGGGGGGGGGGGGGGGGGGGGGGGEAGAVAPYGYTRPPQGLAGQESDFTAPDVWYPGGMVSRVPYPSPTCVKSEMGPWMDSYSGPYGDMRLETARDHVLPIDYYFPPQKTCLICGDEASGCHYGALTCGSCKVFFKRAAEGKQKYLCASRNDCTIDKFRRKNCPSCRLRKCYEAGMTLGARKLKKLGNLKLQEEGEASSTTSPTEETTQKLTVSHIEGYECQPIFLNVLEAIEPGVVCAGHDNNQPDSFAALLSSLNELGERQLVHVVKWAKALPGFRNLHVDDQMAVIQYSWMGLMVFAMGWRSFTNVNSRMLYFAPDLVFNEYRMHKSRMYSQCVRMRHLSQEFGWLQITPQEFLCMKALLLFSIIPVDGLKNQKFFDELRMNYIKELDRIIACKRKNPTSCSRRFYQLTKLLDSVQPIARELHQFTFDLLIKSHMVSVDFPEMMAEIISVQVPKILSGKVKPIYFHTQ
Nature of the data set: Antagonist activity at human androgen receptor expressed in CHOK1 cells assessed as inhibition of D(-)-norgestrel-induced protein interaction with steroid receptor co-activator peptide after 24 hrs by beta-galactosidase reporter gene assay. The format is cell-based, CHO-K1.
Conditions: not given
For `C[C@H](c1ccc(F)cc1)N1C(=O)O[C@](Cc2ccccc2)(c2nc3cc(C(F)(F)F)ccc3[nH]2)C1=O`, the IC50 was found to be 3 µM.

For the compound `C[C@H](c1ccc(F)cc1)N1C(=O)O[C@](Cc2ccccc2)(c2nc3cc(-c4cc[nH]n4)ccc3[nH]2)C1=O`, the IC50 turned out to be 3.1 µM.

Consider `C[C@H](c1ccc(F)cc1)N1C(=O)O[C@](Cc2ccccc2)(c2nc3cc(N4CCOCC4)ccc3[nH]2)C1=O`, for which the concentration for half-maximal inhibition (IC50) came out at 7.7 µM.

Take `C[C@H](c1ccc(F)cc1)N1C(=O)O[C@](Cc2ccccc2)(c2nc3cc(-c4cccnc4)ccc3[nH]2)C1=O`: the concentration for half-maximal inhibition (IC50) was found to be 3.7 µM.

Tested on in a further data set: not listed separately
Nature of the data set: Metabolic stability in human liver microsomes assessed as compound remaining at 1 uM after 0.5 hrs. The data set is classed as ADME. Conditions: read-out: Stability. For orientation: Microsomes from liver hold many membrane-bound enzymes, among them those of drug oxidation.
Turning to `C[C@H](c1ccc(F)cc1)N1C(=O)O[C@](Cc2ccccc2)(c2nc3cc(C(F)(F)F)ccc3[nH]2)C1=O`, the remaining at 0.5 h, 1 µM is 89%.

Take `C[C@H](c1ccc(F)cc1)N1C(=O)O[C@](Cc2ccccc2)(c2nc3cc(-c4cc[nH]n4)ccc3[nH]2)C1=O`: the remaining at 0.5 h, 1 µM came out at 86%.

Consider `C[C@H](c1ccc(F)cc1)N1C(=O)O[C@](Cc2ccccc2)(c2nc3cc(N4CCOCC4)ccc3[nH]2)C1=O`, for which the remaining at 0.5 h, 1 µM came to 81%.

In the case of `C[C@H](c1ccc(F)cc1)N1C(=O)O[C@](Cc2ccccc2)(c2nc3cc(-c4cccnc4)ccc3[nH]2)C1=O`, the remaining at 0.5 h, 1 µM was 94%.

Tested on in a further data set: not listed separately
Nature of the data set: Oral bioavailability in Wistar han rat at 2 mg/kg. The format is ADME, organism-based. Particulars: in vivo. The gist of the method: (§1)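 Wistar Han rats. IV dose 1 mg/kg in DMSO/PEG200/water (10:60:30), n=2. Oral dose 2 mg/kg in imwitor/tween (1:1) by gavage, n=3. Values are averages. Derived: F%, plasma clearance, Vdss, terminal half-life and oral AUC normalized to dose.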
As a reminder, the bioavailability is dose-corrected exposure relative to a reference, in per cent. Compound `C[C@H](c1ccc(F)cc1)N1C(=O)O[C@](Cc2ccccc2)(c2nc3cc(C(F)(F)F)ccc3[nH]2)C1=O` came in with a bioavailability of 36%.

Consider `C[C@H](c1ccc(F)cc1)N1C(=O)O[C@](Cc2ccccc2)(c2nc3cc(-c4cc[nH]n4)ccc3[nH]2)C1=O`, for which the bioavailability is 27%.

`C[C@H](c1ccc(F)cc1)N1C(=O)O[C@](Cc2ccccc2)(c2nc3cc(N4CCOCC4)ccc3[nH]2)C1=O`: the bioavailability came out at 44%.

With `C[C@H](c1ccc(F)cc1)N1C(=O)O[C@](Cc2ccccc2)(c2nc3cc(-c4cccnc4)ccc3[nH]2)C1=O`, the bioavailability turned out to be 11%.

For a further data set, the system named is Rattus norvegicus. Nature of the data set: Dose normalized AUC in Wistar han rat at 2 mg/kg, po. The data set is classed as ADME, organism-based. Conditions: in vivo. The procedure, abridged:
as §1
For `C[C@H](c1ccc(F)cc1)N1C(=O)O[C@](Cc2ccccc2)(c2nc3cc(C(F)(F)F)ccc3[nH]2)C1=O`, the AUC/dose stood at 0.33 µM·kg·h/mg.

`C[C@H](c1ccc(F)cc1)N1C(=O)O[C@](Cc2ccccc2)(c2nc3cc(-c4cc[nH]n4)ccc3[nH]2)C1=O` registered an AUC/dose of 0.49 µM·kg·h/mg.

Compound `C[C@H](c1ccc(F)cc1)N1C(=O)O[C@](Cc2ccccc2)(c2nc3cc(N4CCOCC4)ccc3[nH]2)C1=O` returned an AUC/dose of 0.07 µM·kg·h/mg.

For `C[C@H](c1ccc(F)cc1)N1C(=O)O[C@](Cc2ccccc2)(c2nc3cc(-c4cccnc4)ccc3[nH]2)C1=O`, the AUC/dose is 0.046 µM·kg·h/mg.
